{"data": "Measured values gathered from unrelated publications", "note": "Lines come from different studies, so protocols differ."}
{"SMILES": "Cc1cccc(/C=C/[C@@H]2[C@H](N3C(=O)OC[C@@H]3c3ccccc3)C(=O)N2[C@H](CC(=O)N2CCC(N3CCCCC3)CC2)C(=O)N[C@H](C)c2ccccc2)c1", "medium": "PAMPA-BBB", "tested at": "25 µg/mL", "time": "18 h", "pH": "pH 7.4", "Papp": "> 40 nm/s"}
{"SMILES": "CO[C@H]1CNC[C@@H](OCC2CCC(F)(F)CC2)[C@@H]1Nc1ncc(-c2cncc(C)c2)c2cc(C)c(=O)[nH]c12", "medium": "PAMPA", "pH": "pH 7.4", "Papp": "190 nm/s"}
{"SMILES": "COC(=O)[C@H](C)Nc1ccnc(Nc2cccc(-c3cccnc3)c2)n1", "medium": "PAMPA", "tested at": "50 nM", "time": "30 min", "Papp": "19100 nm/s"}
{"SMILES": "c1ccc(-c2nc(N3CCOCC3)c3ccccc3n2)nc1", "medium": "PAMPA", "tested at": "10 µM", "time": "3 h", "pH": "pH 7.4", "Papp": "194 nm/s"}
{"SMILES": "N#Cc1ccc(/C=C/CN(CC[C@H](N)C(=O)O)C[C@H]2O[C@@H](n3cnc4c(N)ncnc43)[C@H](O)[C@@H]2O)cc1", "medium": "PAMPA", "tested at": "200 µM", "time": "5 h", "Papp": "0.1 nm/s"}
{"SMILES": "Cc1csc2c(=O)n(O)c(=O)[nH]c12", "medium": "PAMPA", "tested at": "10 µM", "time": "5 h", "Papp": "1 nm/s"}
{"SMILES": "COCC(C)Nc1ccnc(Nc2cccc(-c3cccnc3)c2)n1 (centres unmarked)", "medium": "PAMPA", "tested at": "50 nM", "time": "30 min", "Papp": "19100 nm/s"}
{"SMILES": "CC[C@H](C)[C@@H]1NC(=O)[C@@H](Cc2ccccc2)OC(=O)CNC(=O)[C@H]([C@@H](C)CC)NC(=O)[C@@H](Cc2ccccc2)OC(=O)CNC1=O", "medium": "PAMPA", "Papp": "470 nm/s"}
{"SMILES": "O=c1[nH]c2c(-c3ccccc3)csc2c(=O)n1O", "medium": "PAMPA", "tested at": "10 µM", "time": "5 h", "Papp": "15 nm/s"}
{"SMILES": "NC(=O)C1CCN(c2nc(-c3ccccn3)nc3ccccc23)C1 (centres unmarked)", "medium": "PAMPA", "tested at": "10 µM", "time": "3 h", "pH": "pH 7.4", "Papp": "80 nm/s"}
{"SMILES": "O=C(CNc1cccc(OC(F)(F)F)c1)NC12CC3CC(CC(C3)C1)C2", "medium": "PAMPA", "time": "16 h", "Papp": "35 nm/s"}
{"SMILES": "N=c1c2c(-c3ccccc3)c(-c3ccccc3)n(CCc3ccccc3)c2ncn1CC1CCOCC1", "medium": "PAMPA", "tested at": "50 µM", "time": "30 min", "Papp": "12300 nm/s"}
{"SMILES": "Cc1noc(C)c1-c1ccc2nc(-c3cnn(CC(C)(C)O)c3)nc(N3CCOC[C@@H]3c3ccccc3)c2c1", "medium": "PAMPA", "Papp": "11800 nm/s"}
{"SMILES": "CCN1CC(=O)NC(CC(C)C)C(=O)N(C)C(C)C(=O)NC(CC(C)C)C(=O)N2CCCC2C(=O)N(CC2CCCCC2)CC(=O)NC(CC(C)C)C(=O)N(C)C(C)C(=O)NC(Cc2ccccc2)C(=O)N2CCCC2C1=O (centres unmarked)", "medium": "PAMPA", "Papp": "180 nm/s"}
{"SMILES": "CCCCNc1ccnc(Nc2cccc(-c3cccnc3)c2)n1", "medium": "PAMPA", "tested at": "50 nM", "time": "30 min", "Papp": "17200 nm/s"}
{"SMILES": "Oc1ccc(-c2nc(N3CCC(c4ccccn4)C3)c3ccccc3n2)cc1 (centres unmarked)", "medium": "PAMPA", "tested at": "10 µM", "time": "3 h", "pH": "pH 7.4", "Papp": "328 nm/s"}
{"SMILES": "N=c1c2c(-c3ccccc3)c(-c3ccccc3)n(Cc3ccc(OC(F)(F)F)cc3)c2ncn1[C@H]1CC[C@@H](O)CC1", "medium": "PAMPA", "tested at": "50 µM", "time": "30 min", "Papp": "12500 nm/s"}
{"SMILES": "O=c1[nH]c2scc(-c3ccccc3)c2c(=O)n1O", "medium": "PAMPA", "tested at": "10 µM", "time": "5 h", "Papp": "4 nm/s"}
{"SMILES": "N=c1c2c(-c3ccccc3)c(-c3ccccc3)n(Cc3ccc(S(N)(=O)=O)cc3)c2ncn1C1CCOCC1", "medium": "PAMPA", "tested at": "50 µM", "time": "30 min", "Papp": "10 nm/s"}
{"SMILES": "CC(C)NCC(O)COc1cccc2ccccc12 (centres unmarked)", "medium": "PAMPA-BBB", "tested at": "0.5 µM", "time": "4 h", "pH": "pH 7.4", "Papp": "48.2 nm/s"}
{"SMILES": "O=c1[nH]c2cc(-c3ccc(F)cc3)sc2c(=O)n1O", "medium": "PAMPA", "tested at": "10 µM", "time": "5 h", "Papp": "6 nm/s"}
{"SMILES": "C[C@@H](NC(=O)[C@@H](CC(=O)N1CCC(N2CCCCC2)CC1)N1C(=O)[C@@H](N2C(=O)OC[C@@H]2c2ccccc2)[C@H]1/C=C/c1cccc(I)c1)c1ccccc1", "medium": "PAMPA-BBB", "tested at": "25 µg/mL", "time": "18 h", "pH": "pH 7.4", "Papp": "20 to 40 nm/s"}
{"SMILES": "Cc1c(C)n(Cc2ccccc2)c2ncn(C3CCOCC3)c(=N)c12", "medium": "PAMPA", "tested at": "50 µM", "time": "30 min", "Papp": "16800 nm/s"}
{"SMILES": "O=C(O)c1ccc2c(c1)nc(Nc1cccc(Cl)c1)c1ccncc12", "medium": "PAMPA", "time": "5 h", "pH": "pH 7.4", "Papp": "7.28 nm/s"}
{"SMILES": "Cn1nccc1-c1nc(N2CCC(c3ccccn3)C2)c2ccccc2n1 (centres unmarked)", "medium": "PAMPA", "tested at": "10 µM", "time": "3 h", "pH": "pH 7.4", "Papp": "493 nm/s"}
{"SMILES": "C[C@H](Nc1ccnc(Nc2cccc(-c3cccnc3)c2)n1)C(=O)O", "medium": "PAMPA", "tested at": "50 nM", "time": "30 min", "Papp": "97 nm/s"}
{"SMILES": "O=C(Nc1ccn(Cc2ccc(O)cc2C(F)(F)F)n1)c1c(F)cccc1F", "medium": "PAMPA", "Papp": "360 nm/s"}
{"SMILES": "c1cncc(-c2cccc(Nc3nccc(NC4CCNCC4)n3)c2)c1", "medium": "PAMPA", "tested at": "50 nM", "time": "30 min", "Papp": "82 nm/s"}
{"SMILES": "CC(C)NCC(O)COc1cccc2ccccc12 (centres unmarked)", "medium": "PAMPA-BBB", "tested at": "50 µM", "time": "16 h", "pH": "pH 7.4", "Papp": "224 nm/s"}
{"SMILES": "Cc1csc2[nH]c(=O)n(O)c(=O)c12", "medium": "PAMPA", "tested at": "10 µM", "time": "5 h", "Papp": "2 nm/s"}
{"SMILES": "N=c1c2c(-c3ccccc3)cn(Cc3ccccc3)c2ncn1Cc1ccco1", "medium": "PAMPA", "tested at": "50 µM", "time": "30 min", "Papp": "17400 nm/s"}
{"SMILES": "Cc1cccnc1CNc1nc(-c2ccccn2)nc2ccccc12", "medium": "PAMPA", "tested at": "10 µM", "time": "3 h", "pH": "pH 7.4", "Papp": "271 nm/s"}
{"SMILES": "O=c1[nH]c2cc(-c3ccc(Cl)cc3)ccc2c(=O)n1O", "medium": "PAMPA", "tested at": "10 µM", "time": "5 h", "Papp": "17 nm/s"}
{"SMILES": "c1cncc(-c2cccc(Nc3nccc(NC4CCOCC4)n3)c2)c1", "medium": "PAMPA", "tested at": "50 nM", "time": "30 min", "Papp": "18400 nm/s"}
{"SMILES": "COc1ccc(Cn2c(-c3ccccc3)c(-c3ccccc3)c3c(=N)n(CC4CCOCC4)cnc32)cc1", "medium": "PAMPA", "tested at": "50 µM", "time": "30 min", "Papp": "12700 nm/s"}
{"SMILES": "COc1cc(CN2CCc3c(cc(Cn4ccnc4C)cc3-c3cn(C)nc3C(F)(F)F)C2=O)cc(OC)c1", "medium": "PAMPA", "tested at": "100 µM", "time": "5 h", "pH": "pH 7.4", "Papp": "53 nm/s"}
{"SMILES": "CC(C)(C)Nc1ccnc(Nc2cccc(-c3cccnc3)c2)n1", "medium": "PAMPA", "tested at": "50 nM", "time": "30 min", "Papp": "19900 nm/s"}
{"SMILES": "CCN1CCc2c(sc3[nH]c(=O)n(O)c(=O)c23)C1", "medium": "PAMPA", "tested at": "10 µM", "time": "5 h", "Papp": "0.8 nm/s"}
{"SMILES": "c1ccc(-c2nc(NCCn3ccnc3)c3ccccc3n2)nc1", "medium": "PAMPA", "tested at": "10 µM", "time": "3 h", "pH": "pH 7.4", "Papp": "84 nm/s"}
{"SMILES": "CC(C)Nc1ccnc(Nc2cccc(C(C)(C)C)c2)n1", "medium": "PAMPA", "tested at": "50 nM", "time": "30 min", "Papp": "16000 nm/s"}
{"SMILES": "c1ccc(-c2nc(NCc3nc4ccccc4o3)c3ccccc3n2)nc1", "medium": "PAMPA", "tested at": "10 µM", "time": "3 h", "pH": "pH 7.4", "Papp": "278 nm/s"}
{"SMILES": "CC(C)[C@@H]1NC(=O)[C@@H](Cc2ccccc2)OC(=O)CN(C)C(=O)[C@H](C(C)C)NC(=O)[C@@H](Cc2ccccc2)OC(=O)CN(C)C1=O", "medium": "PAMPA", "Papp": "560 nm/s"}
{"SMILES": "Cc1cc(N)nc(C#CCCN(C)C)c1", "medium": "PAMPA-BBB", "tested at": "200 µM", "time": "17 h", "Papp": "47 nm/s"}
{"SMILES": "c1ccc(-c2nc(N3CCC(c4ccccn4)C3)c3ccccc3n2)cc1 (centres unmarked)", "medium": "PAMPA", "tested at": "10 µM", "time": "3 h", "pH": "pH 7.4", "Papp": "424 nm/s"}
